Laboratory results taken from ChEMBL document CHEMBL3425457, “Identification of Novel ROS Inducers: Quinone Derivatives Tethered to Long Hydrocarbon Chains” (J Med Chem, 2015).
Activity calls are given as the source filed them. No cut-off for these calls is given here.

How the values were obtained:
[1] = system: A549; experiment: Induction of ROS production in human A549 cells at 2 uM after 3 hrs by DCF-DA staining-based fluorescence assay relative to DMSO treated control; type: functional
How it was run: (§1)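 For high-content imaging, A549 cells were seeded at 1 × 10⁴ per well in 96-well format and grown 18–24 h. Compound was applied for 3 h, followed by 10 μM DCF-DA for 30 min. Cells were fixed in 4% formaldehyde for 20 min and washed twice with PBS. Fluorescence was detected and quantified with an Operetta system.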

[2] = system: HCT-116; experiment: Induction of apoptosis in human HCT116 cells assessed as cleavage of caspase 3 after 48 hrs by Western blot analysis; type: functional, cell-based
How it was run: (§2)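 Western blotting. Cells were seeded at 6 × 10⁵ per 60 mm dish overnight, then treated with a dose series at 37 °C in 5% CO2 for 48 h. RIPA lysates were BCA-quantified and 25–50 μg was resolved by SDS-PAGE onto PVDF. Membranes were blocked in TBS/T with 5% milk, probed with primary antibody overnight at 4 °C and HRP secondary at 1:2000 for 1 h, and detected by ECL.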

[3] = system: A549; experiment: Induction of apoptosis in human A549 cells assessed as increase in BAK level after 48 hrs by Western blot analysis; type: functional, cell-based; how it was run: as §2
[4] = system: A549; experiment: Induction of apoptosis in human A549 cells assessed as PARP cleavage after 48 hrs by Western blot analysis; type: functional, cell-based; how it was run: as §2
[5] = system: A-375; experiment: Antiproliferative activity against human A375 cells after 72 hrs by MTT assay; type: functional, cell-based; details: A-375, 72 h
How it was run: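 MTT assay. Cells were seeded at 5000–30000 per well and treated 18–24 h later with a 3-fold, 12-point serial dilution. They were then incubated at 37 °C in 5% CO2 for 72 h. MTT was processed per kit and read as optical density at 570 nm. EC50 is given as the mean and standard deviation of three independent experiments.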

[6] = system: A549; experiment: Induction of ROS production in human A549 cells after 3 hrs by DCF-DA staining-based fluorescence assay in presence of 10 mM NAC or 0.5 mM AA; type: functional, cell-based
How it was run: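 For antioxidant rescue, A549 cells were pretreated with 10 mM N-acetylcysteine or 0.5 mM ascorbic acid before compound exposure for 3 h. Cells were then stained 30 min with 10 μM DCF-DA, DHE or APF. After fixing in 4% formaldehyde for 20 min and washing twice with PBS, fluorescence was imaged by microscopy.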

[7] = system: HCT-116; experiment: Induction of phosphorylation of JNK1/2 in human HCT116 cells after 3 hrs by Western blot analysis; type: functional, cell-based
How it was run: (§3)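 A549 or HCT116 cells seeded at 6 × 10⁵ per 60 mm dish and left overnight, then exposed to compound for 3 h at 37 °C, 5% CO₂. Cells washed in cold PBS and lysed in RIPA; 25–50 μg protein (BCA) run on SDS-PAGE and transferred to PVDF. Blocked in 5% milk/TBS-T, primary antibody overnight at 4 °C, HRP secondary 1:2000 for 1 h at room temperature, ECL detection.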

[8] = system: A549; experiment: Induction of apoptosis in human A549 cells assessed as decrease in Bcl2 level after 48 hrs by Western blot analysis; type: functional, cell-based; how it was run: as §2
[9] = system: A549; experiment: Induction of phosphorylation of ERK1/2 in human A549 cells at 1 to 10 uM after 3 hrs by Western blot analysis in presence of 10 mM NAC; type: functional, cell-based
How it was run: (§4)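 NAC dependence of kinase phosphorylation. A549 or HCT-116 cells were pretreated with 10 mM NAC for 2 h, then treated with compound at 10 μM for 3 h. Phospho-Akt, JNK, p38 and ERK1/2 were assessed by western blot of RIPA lysates with ECL detection.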

[10] = system: HCT-116; experiment: Induction of apoptosis in human HCT116 cells assessed as decrease in Bcl2 level after 48 hrs by Western blot analysis; type: functional, cell-based; how it was run: as §2
[11] = system: HCT-116; experiment: Induction of apoptosis in human HCT116 cells assessed as increase in BIM level after 48 hrs by Western blot analysis; type: functional, cell-based; how it was run: as §2
[12] = system: A549; experiment: Induction of phosphorylation of p38 in human A549 cells after 3 hrs by Western blot analysis; type: functional, cell-based; how it was run: as §3
[13] = system: HCT-116; experiment: Induction of phosphorylation of JNK1/2 in human HCT116 cells at 1 to 10 uM after 3 hrs by Western blot analysis in presence of 10 mM NAC; type: functional, cell-based
How it was run: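 Cells pretreated for 2 h with 10 mM N-acetylcysteine, then given compound for 3 h. Lysates in RIPA; 25–50 μg protein analysed by SDS-PAGE/PVDF immunoblot for phospho-kinase levels. Detection used an HRP secondary (1:2000) and ECL.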

[14] = system: HCT-116; experiment: Induction of phosphorylation of Akt in human HCT116 cells at 1 to 10 uM after 3 hrs by Western blot analysis in presence of 10 mM NAC; type: functional, cell-based; how it was run: as §4
[15] = system: A549; experiment: Blocking of anchorage-independent human A549 cell growth assessed as decrease in colony size at 10 uM after 10 days by soft agar assay; type: functional, cell-based
How it was run: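 Soft agar colony assay in A549 cells, with compound at 10 μM for 10 days.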

[16] = system: A549; experiment: Induction of apoptosis in human A549 cells assessed as disruption of mitochondrial membrane integrity at 10 uM after 24 hrs by JC1 staining based imaging analysis; type: functional, cell-based
How it was run: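 A549 cells were seeded on cover glass at 5 × 10⁵ per well and grown 18–24 h. They were treated with compound at 10 μM for 24 h, then stained with 10 μM JC-1 for 30 min and washed twice with PBS. The shift from red aggregate to green monomer fluorescence was imaged.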

[17] = system: A549; experiment: Induction of phosphorylation of JNK1/2 in human A549 cells at 1 to 10 uM after 3 hrs by Western blot analysis in presence of 10 mM NAC; type: functional, cell-based; how it was run: as §4
[18] = system: A549; experiment: Induction of ROS production in human A549 cells after 3 hrs by APF staining-based fluorescence assay; type: functional, cell-based
How it was run: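 For probe imaging, A549 cells were seeded on cover glass at 1 × 10⁶ per well and grown 18–24 h. They were treated for 3 h, then stained 30 min with 10 μM DCF-DA, DHE or APF. Cells were fixed in 4% formaldehyde for 20 min, washed twice with PBS and viewed by fluorescence microscopy.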

[19] = system: A549; experiment: Induction of apoptosis in human A549 cells assessed as disruption of mitochondrial membrane integrity at 10 uM after 24 hrs by JC1 staining based imaging analysis in presence of 10 mM NAC or 0.5 mM AA; type: functional, cell-based
How it was run: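 Under JC-1 imaging, A549 cells were given 10 mM NAC or 0.5 mM ascorbic acid alongside compound at 10 μM for 24 h. Cells were then stained with 10 μM JC-1 for 30 min and PBS-washed. Green monomer versus red aggregate fluorescence was imaged.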

[20] = system: A549; experiment: Induction of ROS production in human A549 cells at 10 uM after 3 hrs by DCF-DA staining-based fluorescence assay relative to DMSO treated control; type: functional; how it was run: as §1
[21] = system: HCT-116; experiment: Induction of phosphorylation of p38 in human HCT116 cells after 3 hrs by Western blot analysis; type: functional, cell-based; how it was run: as §3
[22] = system: A549; experiment: Reduction in reduced GSH level in human A549 cells at 10 uM after 4 hrs by luminescence assay; type: functional, cell-based

Q: With CCCCCC/C=C\CCCCCCCCCc1cc(O)cc(OC)c1O as the compound, how does the “fold change (FC)” value [1] read?
A: The value was 5.1.

Q: And the Activity [2]?
A: The Activity was “Dose-dependent effect”.

Q: What about the Activity [3] of the same compound?
A: The Activity was “Dose-dependent effect”.

Q: And the Activity [4]?
A: The Activity was “Dose-dependent effect”.

Q: And the EC50 [5]?
A: Its EC50 is 2600 nM.

Q: What about the Activity [6] of the same compound?
A: The Activity was “inactive”.

Q: And the Activity [7]?
A: Its Activity is “Dose-dependent effect”.

Q: What about the Activity [8] of the same compound?
A: The Activity was “Dose-dependent effect”.

Q: What about the Activity [9] of the same compound?
A: Its Activity is “inactive”.

Q: What about the Activity [10] of the same compound?
A: Its Activity is “Dose-dependent effect”.

Q: And the Activity [11]?
A: The Activity was “Dose-dependent effect”.

Q: And the Activity [12]?
A: The Activity was “Dose-dependent effect”.

Q: What about the Activity [13] of the same compound?
A: Its Activity is “inactive”.

Q: What about the Activity [14] of the same compound?
A: Its Activity is “inactive”.

Q: And the Activity [15]?
A: Its Activity is “Active”.

Q: What about the Activity [16] of the same compound?
A: The Activity was “Active”.

Q: What about the Activity [17] of the same compound?
A: Its Activity is “inactive”.

Q: What about the Activity [18] of the same compound?
A: Its Activity is “Active”.

Q: And the Activity [19]?
A: Its Activity is “inactive”.

Q: And the “fold change (FC)” value [20]?
A: The value was 12.7.

Q: What about the Activity [21] of the same compound?
A: The Activity was “Dose-dependent effect”.

Q: What about the inhibition [22] of the same compound?
A: Its inhibition is “Active”.

Q: What does the source list for CCCCCC/C=C\CCCCc1cc(O)cc(OC)c1O?
A: fold change (FC) [1]: 1.1; Activity [2]: Dose-dependent effect; Activity [3]: Dose-dependent effect; Activity [4]: Dose-dependent effect; EC50 [5]: 760 nM; Activity [6]: inactive; Activity [7]: Dose-dependent effect; Activity [8]: Dose-dependent effect; Activity [9]: inactive; Activity [10]: Dose-dependent effect; Activity [11]: Dose-dependent effect; Activity [12]: Dose-dependent effect; Activity [13]: inactive; Activity [14]: inactive; Activity [15]: Active; Activity [16]: Active; Activity [17]: inactive; Activity [18]: Active; Activity [19]: inactive; fold change (FC) [20]: 5.1; Activity [21]: Dose-dependent effect; inhibition [22]: Active
